Test results reported in ChEMBL document CHEMBL3352644, “Selenadiazole derivatives as potent thioredoxin reductase inhibitors that enhance the radiosensitivity of cancer cells” (Eur J Med Chem, 2014).
≈ marks a conversion by molar mass, not a printed value. Calls of active or inactive are those of the source. The calls are words filed in the database; no cut-off is given here.

Legend:
[1] = tested on: A-375; experiment: Induction of ROS generation in human A375 cells at 2 ug/mL incubated for 6 hrs followed by irradiation with 8 Gy X-ray at 37 degC for 12 hrs by DCF and DHE dye based fluorescence assay; assay type: functional, cell-based
Method in brief: (§1)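 A375 cells (4 × 10⁴/well) cultured 24 h, then treated 6 h at 8 or 16 µg/ml or at 2 or 4 µg/ml, and given 0 or 8 Gy X-ray. Loaded with H₂DCF or DHE for 30 min at 37 °C in the dark. Fluorescence read at 485/535 nm (DCF) or 480/610 nm (DHE); % of control.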

[2] = tested on: A-375; experiment: Increase in Bax expression in human A375 cells at 4 ug/mL incubated for 18 hrs by Western blotting method; assay type: functional, cell-based
Method in brief: (§2)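 A375 cells pretreated 6 h with compound at 4 µg/ml, given 0 or 8 Gy X-ray, then incubated 12 h more. Lysed in RIPA buffer, pH 7.4, with protease and phosphatase inhibitors; 50 µg protein run on SDS-PAGE and blotted to nitrocellulose. Blocked in 5% milk; primary antibodies 1:1000, 10 h at 4 °C; HRP secondary 1:2000.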

[3] = tested on: A-375; experiment: Reduction in Bcl-2 expression in human A375 cells at 4 ug/mL incubated for 6 hrs followed by irradiation with 8 Gy X-ray at 37 degC for 12 hrs by Western blotting method; assay type: functional, cell-based
Method in brief: (§3)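 A375 cells given […] for 6 h, then 0 or 8 Gy X-ray at 1.5 Gy/min and 12 h further culture. Lysis in ice-cold RIPA, pH 7.4, with protease and phosphatase inhibitors; protein by BCA. […] protein per lane on SDS-PAGE, transferred to nitrocellulose. Blocked in 5% milk/TBST. Primary 1:1000, 10 h, 4 °C; HRP secondary 1:2000, 1.5 h.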

[4] = tested on: A-375; experiment: Induction of apoptosis in human A375 cells assessed as caspase 3 activation at 2 ug/mL incubated for 6 hrs followed by irradiation with 8 Gy X-ray at 37 degC for 12 hrs by Western blotting method; assay type: functional, cell-based
Method in brief: (§4)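 A375 cells treated with 2 µg/ml alone or with 8 Gy X-ray (6 h pretreatment, then 12 h; 18 h total). RIPA lysates (50 µg protein) run on SDS-PAGE and immunoblotted for caspases and PARP cleavage. Reprobed for β-actin as loading control.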

[5] = tested on: A-375; experiment: Increase in Bax expression in human A375 cells at 4 ug/mL incubated for 6 hrs followed by irradiation with 8 Gy X-ray at 37 degC for 12 hrs by Western blotting method; assay type: functional, cell-based; method in brief: as §2
[6] = tested on: A-375; experiment: Cytotoxicity against human A375 cells pre-treated with 20 uM p38 inhibitor […] for 1 hr followed by 8 ug/mL compound exposure for 18 hrs by MTT assay; assay type: functional, cell-based
Method in brief: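 A375 cells pretreated 1 h with 20 µM SP600125 (JNK) or SB203580 (p38), then exposed to compound at 8 µg/ml for 18 h. Viability by MTT (formazan in DMSO, 570 nm), expressed as % of control.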

[7] = tested on: A-375; experiment: Cytotoxicity against human A375 cells incubated for 6 hrs followed by irradiation with 8 Gy X-ray at 37 degC for 12 hrs by MTT assay; assay type: functional, cell-based; details: A-375, light or radiation study
Method in brief: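 A375 cells (DMEM, 10% FBS, 37 °C, 5% CO2) seeded at 4 × 10⁴ cells/well and grown to 70–80% confluence. Treated with 0, 1, 2, 4, 8, 16 or 32 µg/ml for 6 h, then given 0 or 8 Gy X-ray (linear accelerator, 1.5 Gy/min), then 12 h more at 37 °C. MTT 4 h, formazan dissolved in DMSO, read at 570 nm; % of control; three repeats.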

[8] = tested on: A-375; experiment: Induction of cell morphological changes in human A375 cells pre-treated with 20 uM p38 inhibitor […] for 1 hr followed by 8 ug/mL compound exposure for 18 hrs; assay type: functional, cell-based
[9] = tested on: A-375; experiment: Induction of apoptosis in human A375 cells assessed as caspase 3 activation at 2 ug/mL incubated for 6 hrs followed by irradiation with 8 Gy X-ray at 37 degC for 12 hrs by fluorometric assay; assay type: functional, cell-based
Method in brief: (§5)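 Cells seeded at 1 × 10⁶ per 10 cm dish and treated with 2 µg/ml alone or with 8 Gy X-ray for 18 h total. RIPA lysates clarified by spinning at 12,000 rpm for 5 min; 80 µg protein given Ac-DEVD-AMC (caspase-3), Ac-IETD-AMC (caspase-8) or Ac-LEHD-AMC (caspase-9). Incubated 2 h at 37 °C in the dark; fluorescence at 380/440 nm.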

[10] = tested on: A-375; experiment: Induction of ROS generation in human A375 cells at 4 ug/mL incubated for 6 hrs followed by irradiation with 8 Gy X-ray at 37 degC for 12 hrs by DCF and DHE dye based fluorescence assay; assay type: functional, cell-based; method in brief: as §1
[11] = tested on: A-375; experiment: Reduction in Bcl-2 expression in human A375 cells at 4 ug/mL incubated for 18 hrs by Western blotting method; assay type: functional, cell-based; method in brief: as §3
[12] = biological target: c-Jun N-terminal kinase, JNK (Homo sapiens) (UniProt P45983+P53779+P45984); experiment: Induction of JNK phosphorylation in human A375 cells at 4 ug/mL incubated for 18 hrs by Western blotting method; assay type: cell-based; details: A-375; method in brief: as §2
[13] = tested on: A-375; experiment: Induction of apoptosis in human A375 cells assessed as caspase PARP cleavage at 2 ug/mL incubated for 18 hrs by Western blotting method; assay type: functional, cell-based; method in brief: as §4
[14] = biological target: MAP kinase p38 (Homo sapiens) (UniProt O15264+Q15759+Q16539+P53778); experiment: Induction of p38 phosphorylation in human A375 cells at 4 ug/mL incubated for 6 hrs followed by irradiation with 8 Gy X-ray at 37 degC for 12 hrs by Western blotting method; assay type: cell-based; details: A-375; method in brief: as §3
[15] = tested on: A-375; experiment: Induction of cell cycle arrest in human A375 cells assessed as accumulation at G1/G0 phase at 4 ug/mL incubated for 6 hrs followed by irradiation with 8 Gy X-ray at 37 degC for 12 hrs by propidium iodide staining based flow cytometry (reference value: 44.9%); assay type: functional
Method in brief: (§6)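 A375 cells treated at 10 or 4 µg/ml for 6 h, given 0 or 8 Gy X-ray, then 12 h more. Trypsinized, washed in PBS, fixed overnight in ice-cold 75% ethanol at −20 °C. Stained with propidium iodide, 30 min at 37 °C in the dark; DNA content and sub-G1 population read by flow cytometry.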

[16] = tested on: A-375; experiment: Induction of apoptosis in human A375 cells assessed as caspase 9 activation at 2 ug/mL incubated for 18 hrs by fluorometric assay; assay type: functional, cell-based; method in brief: as §5
[17] = tested on: A-375; experiment: Induction of apoptosis in human A375 cells assessed as accumulation at subG1 phase at 4 ug/mL incubated for 18 hrs by propidium iodide staining based flow cytometry (reference value: 1.8%); assay type: functional; method in brief: as §6
[18] = tested on: A-375; experiment: Induction of cell cycle arrest in human A375 cells assessed as accumulation at G1/G0 phase at 4 ug/mL incubated for 18 hrs by propidium iodide staining based flow cytometry (reference value: 48.9%); assay type: functional; method in brief: as §6
[19] = tested on: A-375; experiment: Induction of apoptosis in human A375 cells assessed as caspase 3 activation at 2 ug/mL incubated for 18 hrs by Western blotting method; assay type: functional, cell-based; method in brief: as §4
[20] = biological target: Thioredoxin reductase (Homo sapiens) (UniProt Q16881+Q9NNW7+Q86VQ6); experiment: Inhibition of TrxR antioxidant enzyme activity in human A375 cells at 2 ug/mL after 18 hrs by insulin reduction assay; assay type: cell-based; details: A-375

COc1cc(-c2nc3cc(-c4ccc5n[se]nc5c4)ccc3[nH]2)cc(OC)c1OC
Activity [1]: Active | Activity [2]: Active | Activity [3]: Active | Activity [4]: Active | Activity [5]: Active | Activity [6]: inactive | IC50 [7]: 2.2 µg/mL (≈ 4.73 µM) | Activity [8]: inactive | Activity [9]: Active | Activity [10]: Active | Activity [11]: Active | Activity [12]: Active | Activity [13]: Active | Activity [14]: Active | Activity [15]: 47.3% | Activity [16]: Active | Activity [17]: 36.2% | Activity [18]: 21.6% | Activity [19]: Active | inhibition [20]: Active
